Laboratory results from ChEMBL document CHEMBL3797186, “Single Residue Substitutions That Confer Voltage-Gated Sodium Ion Channel Subtype Selectivity in the NaV1.7 Inhibitory Peptide GpTx-1” (J Med Chem, 2016).
Positions of bridges follow the written chain, without caps; N, C: chain ends. Non-standard residues stand in square brackets, D forms with d. Residues, ends and D or L forms follow the SMILES beside them. 1Nal = N[C@@H](Cc1cccc2ccccc12)C(=O)O; 2Pal = N[C@@H](Cc1ccccn1)C(=O)O

What was measured:
Assay type in all cases: cell-based
[1] = biological target: T1, Sodium channel protein type 9 subunit alpha (Homo sapiens, UniProt Q15858); assay: Inhibition of human Nav1.7 expressed in HEK293 cells assessed as inward peak current by ion-works quattro patch clamp electrophysiology method
[2] = biological target: T2, Sodium channel protein type 5 subunit alpha (Homo sapiens, UniProt Q14524); assay: Inhibition of human Nav1.5 expressed in HEK293 cells assessed as inward peak current by ion-works quattro patch clamp electrophysiology method
Outline: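 Stable HEK293 line expressing human NaV1.5, recorded by population patch clamp on the IonWorks Quattro.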

[3] = biological target: T1, Sodium channel protein type 9 subunit alpha; assay: Inhibition of human Nav1.7 expressed in HEK293 cells by whole cell patch clamp electrophysiology method
[4] = biological target: T2, Sodium channel protein type 5 subunit alpha; assay: Inhibition of human Nav1.5 expressed in HEK293 cells by whole cell patch clamp electrophysiology method
Outline: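 Stable HEK293 line expressing human NaV1.5, recorded on the PatchXpress 7000A. Percent inhibition versus concentration was pooled from at least 10 cells, with two to three points per concentration. The pooled set was fitted with a four-parameter Hill equation to give a single IC50 curve.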

T2 sequence (Q14524 whole entry): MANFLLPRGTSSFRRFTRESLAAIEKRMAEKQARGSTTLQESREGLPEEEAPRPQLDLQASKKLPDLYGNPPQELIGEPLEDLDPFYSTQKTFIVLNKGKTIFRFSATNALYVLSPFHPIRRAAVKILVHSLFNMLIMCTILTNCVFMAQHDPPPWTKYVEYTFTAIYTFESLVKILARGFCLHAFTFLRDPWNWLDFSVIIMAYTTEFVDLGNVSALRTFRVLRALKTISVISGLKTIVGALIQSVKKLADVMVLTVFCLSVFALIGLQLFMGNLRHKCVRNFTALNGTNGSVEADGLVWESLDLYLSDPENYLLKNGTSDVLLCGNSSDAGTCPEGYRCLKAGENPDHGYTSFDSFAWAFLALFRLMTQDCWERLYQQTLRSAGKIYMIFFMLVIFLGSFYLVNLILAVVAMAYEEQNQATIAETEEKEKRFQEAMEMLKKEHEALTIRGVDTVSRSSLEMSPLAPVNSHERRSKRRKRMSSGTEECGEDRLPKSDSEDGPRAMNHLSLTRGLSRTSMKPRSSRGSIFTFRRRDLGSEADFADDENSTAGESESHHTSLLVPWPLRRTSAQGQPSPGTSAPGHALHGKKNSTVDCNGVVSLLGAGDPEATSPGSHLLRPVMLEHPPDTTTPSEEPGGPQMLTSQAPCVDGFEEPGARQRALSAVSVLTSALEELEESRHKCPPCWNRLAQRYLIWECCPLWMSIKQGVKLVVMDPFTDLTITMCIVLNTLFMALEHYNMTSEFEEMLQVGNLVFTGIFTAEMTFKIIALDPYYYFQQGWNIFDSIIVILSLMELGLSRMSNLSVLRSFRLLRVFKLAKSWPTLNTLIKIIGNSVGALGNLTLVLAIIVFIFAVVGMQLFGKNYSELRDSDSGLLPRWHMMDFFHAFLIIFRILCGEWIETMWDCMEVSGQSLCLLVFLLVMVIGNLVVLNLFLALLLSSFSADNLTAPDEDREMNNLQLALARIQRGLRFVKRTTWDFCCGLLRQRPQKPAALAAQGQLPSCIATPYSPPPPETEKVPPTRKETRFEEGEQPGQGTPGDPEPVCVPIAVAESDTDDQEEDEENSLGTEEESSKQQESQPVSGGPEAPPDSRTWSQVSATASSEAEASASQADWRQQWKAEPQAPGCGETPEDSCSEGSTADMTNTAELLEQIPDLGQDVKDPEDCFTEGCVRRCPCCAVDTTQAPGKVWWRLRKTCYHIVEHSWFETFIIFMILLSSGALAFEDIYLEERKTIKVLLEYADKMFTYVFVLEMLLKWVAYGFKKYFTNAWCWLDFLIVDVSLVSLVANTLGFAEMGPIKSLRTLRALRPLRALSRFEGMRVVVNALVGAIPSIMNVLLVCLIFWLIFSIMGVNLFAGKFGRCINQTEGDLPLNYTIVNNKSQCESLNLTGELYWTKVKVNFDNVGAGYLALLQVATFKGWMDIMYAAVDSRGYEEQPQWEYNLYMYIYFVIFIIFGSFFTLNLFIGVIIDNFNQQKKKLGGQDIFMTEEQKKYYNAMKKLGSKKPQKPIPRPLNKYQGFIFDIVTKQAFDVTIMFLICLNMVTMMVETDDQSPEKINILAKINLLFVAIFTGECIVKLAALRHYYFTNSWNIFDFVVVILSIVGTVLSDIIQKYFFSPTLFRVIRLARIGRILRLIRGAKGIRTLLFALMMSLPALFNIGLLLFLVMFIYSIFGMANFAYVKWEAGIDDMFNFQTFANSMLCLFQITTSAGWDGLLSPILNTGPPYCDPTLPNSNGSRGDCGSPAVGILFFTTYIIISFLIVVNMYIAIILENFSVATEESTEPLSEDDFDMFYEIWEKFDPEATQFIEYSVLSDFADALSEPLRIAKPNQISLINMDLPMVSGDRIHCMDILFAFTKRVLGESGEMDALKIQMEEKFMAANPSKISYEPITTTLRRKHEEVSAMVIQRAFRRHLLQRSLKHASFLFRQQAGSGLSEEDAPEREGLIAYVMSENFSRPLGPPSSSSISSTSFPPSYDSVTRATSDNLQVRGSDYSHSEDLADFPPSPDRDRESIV
T1 sequence (Q15858 whole entry): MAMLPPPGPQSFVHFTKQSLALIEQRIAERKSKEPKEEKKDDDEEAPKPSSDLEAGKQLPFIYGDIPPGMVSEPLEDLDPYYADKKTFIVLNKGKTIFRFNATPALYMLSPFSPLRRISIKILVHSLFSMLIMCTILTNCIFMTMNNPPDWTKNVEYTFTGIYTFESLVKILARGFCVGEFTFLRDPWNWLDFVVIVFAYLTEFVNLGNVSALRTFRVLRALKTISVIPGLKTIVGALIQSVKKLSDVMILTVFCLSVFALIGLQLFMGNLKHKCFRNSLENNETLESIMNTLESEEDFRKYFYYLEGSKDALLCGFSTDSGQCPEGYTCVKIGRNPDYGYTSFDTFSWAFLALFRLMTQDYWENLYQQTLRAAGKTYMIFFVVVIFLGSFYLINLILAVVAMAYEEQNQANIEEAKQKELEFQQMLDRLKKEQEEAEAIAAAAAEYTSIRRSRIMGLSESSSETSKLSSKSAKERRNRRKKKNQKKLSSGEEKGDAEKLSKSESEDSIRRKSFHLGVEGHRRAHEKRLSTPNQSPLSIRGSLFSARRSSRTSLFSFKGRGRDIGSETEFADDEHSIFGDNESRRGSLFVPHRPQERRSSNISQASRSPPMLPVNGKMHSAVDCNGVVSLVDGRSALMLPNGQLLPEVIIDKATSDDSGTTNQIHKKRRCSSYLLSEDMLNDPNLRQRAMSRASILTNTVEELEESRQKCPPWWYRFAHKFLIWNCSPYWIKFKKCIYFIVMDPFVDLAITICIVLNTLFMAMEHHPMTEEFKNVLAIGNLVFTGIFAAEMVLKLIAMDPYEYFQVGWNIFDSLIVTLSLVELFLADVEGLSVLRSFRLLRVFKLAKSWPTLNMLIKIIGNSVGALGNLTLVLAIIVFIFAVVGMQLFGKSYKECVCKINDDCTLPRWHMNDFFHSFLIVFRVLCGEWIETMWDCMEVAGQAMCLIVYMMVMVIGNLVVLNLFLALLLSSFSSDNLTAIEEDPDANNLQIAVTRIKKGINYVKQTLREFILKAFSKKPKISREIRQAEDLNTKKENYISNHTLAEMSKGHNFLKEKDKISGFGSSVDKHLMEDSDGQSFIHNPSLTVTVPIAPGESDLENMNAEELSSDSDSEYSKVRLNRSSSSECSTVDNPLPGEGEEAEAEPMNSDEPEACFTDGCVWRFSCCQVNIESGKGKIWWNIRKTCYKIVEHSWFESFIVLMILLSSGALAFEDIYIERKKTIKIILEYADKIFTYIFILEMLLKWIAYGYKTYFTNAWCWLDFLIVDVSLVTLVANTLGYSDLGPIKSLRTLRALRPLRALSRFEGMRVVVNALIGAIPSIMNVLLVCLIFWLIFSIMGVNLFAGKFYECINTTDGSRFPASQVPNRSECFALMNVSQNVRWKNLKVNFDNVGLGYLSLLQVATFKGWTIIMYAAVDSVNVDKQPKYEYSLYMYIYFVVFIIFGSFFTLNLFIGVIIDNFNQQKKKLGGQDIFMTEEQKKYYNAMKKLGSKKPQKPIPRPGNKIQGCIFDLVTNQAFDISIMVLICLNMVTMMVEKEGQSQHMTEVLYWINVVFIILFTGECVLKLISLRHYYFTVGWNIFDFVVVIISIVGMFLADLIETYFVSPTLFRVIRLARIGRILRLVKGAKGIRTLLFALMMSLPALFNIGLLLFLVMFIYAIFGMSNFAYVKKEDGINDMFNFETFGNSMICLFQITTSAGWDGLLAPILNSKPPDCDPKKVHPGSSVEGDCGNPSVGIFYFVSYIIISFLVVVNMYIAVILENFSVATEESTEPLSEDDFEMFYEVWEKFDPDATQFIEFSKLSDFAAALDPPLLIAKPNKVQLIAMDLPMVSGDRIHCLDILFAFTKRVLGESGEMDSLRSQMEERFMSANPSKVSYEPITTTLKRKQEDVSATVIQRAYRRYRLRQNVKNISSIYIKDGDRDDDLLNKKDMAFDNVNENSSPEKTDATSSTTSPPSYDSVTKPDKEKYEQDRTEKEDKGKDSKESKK

SMILES	IC50 [1]	IC50 [2]	IC50 [3]	IC50 [4]
CC[C@H](C)[C@@H]1NC(=O)[C@@H]2CSSC[C@@H]3NC(=O)[C@H](C(C)C)NC(=O)[C@H](CC(C)C)NC(=O)[C@H](CC(N)=O)NC(=O)[C@@H]4CCCN4C(=O)[C@H](CCCNC(=N)N)NC(=O)[C@H](CSSC[C@H](NC(=O)[C@@H](N)CC(=O)O)C(=O)N[C@@H](CC(C)C)C(=O)NCC(=O)N[C@@H](Cc4ccccc4)C(=O)N[C@@H](CCSC)C(=O)N[C@@H](CCCNC(=N)N)C(=O)N[C@@H](CCCCN)C(=O)N2)NC(=O)[C@H](CSSC[C@@H](C(=O)N[C@@H](CCCCN)C(=O)N[C@@H](Cc2ccc(O)cc2)C(=O)N[C@H](C(=O)N[C@@H](Cc2cccc4ccccc24)C(N)=O)C(C)C)NC(=O)[C@H](Cc2c[nH]c4ccccc24)NC(=O)[C@H](CCCCN)NC(=O)[C@H](Cc2cnc[nH]2)NC(=O)[C@H]([C@@H](C)O)NC(=O)[C@H](CCCNC(=N)N)NC(=O)[C@H](CO)NC3=O)NC(=O)[C@H](CCCCN)NC(=O)[C@H](CC(=O)O)NC(=O)[C@H](CC(N)=O)NC(=O)[C@H](CC(=O)O)NC(=O)[C@@H]2CCCN2C1=O (H-DCLGFMRKCIPDNDKCCRPNLVCSRTHKWCKYV[1Nal]-NH2; disulfide 2-17, 9-23, 16-30)	40 nM	> 5000 nM	5 nM	1800 nM
CC[C@H](C)[C@@H]1NC(=O)[C@@H]2CSSC[C@@H]3NC(=O)[C@H](C(C)C)NC(=O)[C@H](CC(C)C)NC(=O)[C@H](CC(N)=O)NC(=O)[C@@H]4CCCN4C(=O)[C@H](Cc4ccccn4)NC(=O)[C@H](CSSC[C@H](NC(=O)[C@@H](N)CC(=O)O)C(=O)N[C@@H](CC(C)C)C(=O)NCC(=O)N[C@@H](Cc4ccccc4)C(=O)N[C@@H](CCSC)C(=O)N[C@@H](CCCNC(=N)N)C(=O)N[C@@H](CCCCN)C(=O)N2)NC(=O)[C@H](CSSC[C@@H](C(=O)N[C@@H](CCCCN)C(=O)N[C@@H](Cc2ccc(O)cc2)C(=O)N[C@H](C(=O)N[C@@H](Cc2ccccc2)C(N)=O)C(C)C)NC(=O)[C@H](Cc2c[nH]c4ccccc24)NC(=O)[C@H](CCCCN)NC(=O)[C@H](Cc2cnc[nH]2)NC(=O)[C@H]([C@@H](C)O)NC(=O)[C@H](CCCNC(=N)N)NC(=O)[C@H](CO)NC3=O)NC(=O)[C@H](CCCCN)NC(=O)[C@H](CC(=O)O)NC(=O)[C@H](CC(N)=O)NC(=O)[C@H](CC(=O)O)NC(=O)[C@@H]2CCCN2C1=O (H-DCLGFMRKCIPDNDKCC[2Pal]PNLVCSRTHKWCKYVF-NH2; disulfide 2-17, 9-23, 16-30)	300 nM	> 5000 nM	4 nM	13100 nM
CSCC[C@@H]1NC(=O)[C@H](Cc2ccccc2)NC(=O)CNC(=O)[C@H](CC(C)C)NC(=O)[C@@H](NC(=O)[C@@H](N)CC(=O)O)CSSC[C@@H]2NC(=O)[C@@H]3CSSC[C@@H](C(=O)N[C@@H](CCCCN)C(=O)N[C@@H](Cc4ccc(O)cc4)C(=O)N[C@H](C(=O)N[C@@H](Cc4ccccc4)C(N)=O)C(C)C)NC(=O)[C@H](Cc4c[nH]c5ccccc45)NC(=O)[C@H](CCCCN)NC(=O)[C@H](Cc4cnc[nH]4)NC(=O)[C@H]([C@@H](C)O)NC(=O)[C@H](CCCNC(=N)N)NC(=O)[C@H](CO)NC(=O)[C@H](CSSC[C@H](NC(=O)[C@H](CCCCN)NC(=O)[C@H](CCCNC(=N)N)NC1=O)C(=O)N[C@@H](CCC(=O)O)C(=O)N1CCC[C@H]1C(=O)N[C@@H](CC(=O)O)C(=O)N[C@@H](CC(N)=O)C(=O)N[C@@H](CC(=O)O)C(=O)N[C@@H](CCCCN)C(=O)N3)NC(=O)[C@H](C(C)C)NC(=O)[C@H](CC(C)C)NC(=O)[C@H](CC(N)=O)NC(=O)[C@@H]1CCCN1C(=O)[C@H](CCCNC(=N)N)NC2=O (H-DCLGFMRKCEPDNDKCCRPNLVCSRTHKWCKYVF-NH2; disulfide 2-17, 9-23, 16-30)		> 5000 nM	2.1 nM	> 10000 nM
CC[C@H](C)[C@@H]1NC(=O)[C@@H]2CSSC[C@@H]3NC(=O)[C@H](C(C)C)NC(=O)[C@H](CC(C)C)NC(=O)[C@H](CC(N)=O)NC(=O)[C@H](CCCCN)NC(=O)[C@H](CCCNC(=N)N)NC(=O)[C@H](CSSC[C@H](NC(=O)[C@@H](N)CC(=O)O)C(=O)N[C@@H](CC(C)C)C(=O)NCC(=O)N[C@@H](Cc4ccccc4)C(=O)N[C@@H](CCSC)C(=O)N[C@@H](CCCNC(=N)N)C(=O)N[C@@H](CCCCN)C(=O)N2)NC(=O)[C@H](CSSC[C@@H](C(=O)N[C@@H](CCCCN)C(=O)N[C@@H](Cc2ccc(O)cc2)C(=O)N[C@H](C(=O)N[C@@H](Cc2ccccc2)C(N)=O)C(C)C)NC(=O)[C@H](Cc2c[nH]c4ccccc24)NC(=O)[C@H](CCCCN)NC(=O)[C@H](Cc2cnc[nH]2)NC(=O)[C@H]([C@@H](C)O)NC(=O)[C@H](CCCNC(=N)N)NC(=O)[C@H](CO)NC3=O)NC(=O)[C@H](CCCCN)NC(=O)[C@H](CC(=O)O)NC(=O)[C@H](CC(N)=O)NC(=O)[C@H](CC(=O)O)NC(=O)[C@@H]2CCCN2C1=O (H-DCLGFMRKCIPDNDKCCRKNLVCSRTHKWCKYVF-NH2; disulfide 2-17, 9-23, 16-30)		> 5000 nM	2.3 nM	> 10000 nM
CC[C@H](C)[C@@H]1NC(=O)[C@@H]2CSSC[C@@H]3NC(=O)[C@H](C(C)C)NC(=O)[C@H](CC(C)C)NC(=O)[C@H](CC(N)=O)NC(=O)[C@@H]4CCCN4C(=O)[C@H](CCCNC(=N)N)NC(=O)[C@H](CSSC[C@H](NC(=O)[C@@H](N)CC(=O)O)C(=O)N[C@@H](CC(C)C)C(=O)NCC(=O)N[C@@H](Cc4ccccc4)C(=O)N[C@@H](CCSC)C(=O)N[C@@H](CCCNC(=N)N)C(=O)N[C@@H](CCCCN)C(=O)N2)NC(=O)[C@H](CSSC[C@@H](C(=O)N[C@@H](CCCCN)C(=O)N[C@@H](Cc2ccc(O)cc2)C(=O)N[C@H](C(=O)N[C@@H](Cc2ccccc2)C(N)=O)C(C)C)NC(=O)[C@H](Cc2c[nH]c4ccccc24)NC(=O)[C@H](CC(=O)O)NC(=O)[C@H](Cc2cnc[nH]2)NC(=O)[C@H]([C@@H](C)O)NC(=O)[C@H](CCCNC(=N)N)NC(=O)[C@H](CO)NC3=O)NC(=O)[C@H](CCCCN)NC(=O)[C@H](CC(=O)O)NC(=O)[C@H](CC(N)=O)NC(=O)[C@H](CC(=O)O)NC(=O)[C@@H]2CCCN2C1=O (H-DCLGFMRKCIPDNDKCCRPNLVCSRTHDWCKYVF-NH2; disulfide 2-17, 9-23, 16-30)			16 nM	> 10000 nM
CSCC[C@@H]1NC(=O)[C@H](Cc2ccccc2)NC(=O)CNC(=O)[C@H](CC(C)C)NC(=O)[C@@H](NC(=O)[C@@H](N)CC(=O)O)CSSC[C@@H]2NC(=O)[C@@H]3CSSC[C@@H](C(=O)N[C@@H](CCCCN)C(=O)N[C@@H](Cc4ccc(O)cc4)C(=O)N[C@H](C(=O)N[C@@H](Cc4ccccc4)C(N)=O)C(C)C)NC(=O)[C@H](Cc4c[nH]c5ccccc45)NC(=O)[C@H](CCCCN)NC(=O)[C@H](Cc4cnc[nH]4)NC(=O)[C@H]([C@@H](C)O)NC(=O)[C@H](CCCNC(=N)N)NC(=O)[C@H](CO)NC(=O)[C@H](CSSC[C@H](NC(=O)[C@H](CCCCN)NC(=O)[C@H](CCCNC(=N)N)NC1=O)C(=O)N[C@@H](CC(=O)O)C(=O)N1CCC[C@H]1C(=O)N[C@@H](CC(=O)O)C(=O)N[C@@H](CC(N)=O)C(=O)N[C@@H](CC(=O)O)C(=O)N[C@@H](CCCCN)C(=O)N3)NC(=O)[C@H](C(C)C)NC(=O)[C@H](CC(C)C)NC(=O)[C@H](CC(N)=O)NC(=O)[C@@H]1CCCN1C(=O)[C@H](CCCNC(=N)N)NC2=O (H-DCLGFMRKCDPDNDKCCRPNLVCSRTHKWCKYVF-NH2; disulfide 2-17, 9-23, 16-30)		> 5000 nM	4 nM	> 10000 nM
CC[C@H](C)[C@@H]1NC(=O)[C@@H]2CSSC[C@@H]3NC(=O)[C@H](C(C)C)NC(=O)[C@H](CC(C)C)NC(=O)[C@H](CC(N)=O)NC(=O)[C@@H]4CCCN4C(=O)[C@H](CCCNC(=N)N)NC(=O)[C@H](CSSC[C@H](NC(=O)[C@@H](N)CC(=O)O)C(=O)N[C@@H](CC(C)C)C(=O)NCC(=O)N[C@@H](Cc4ccccc4)C(=O)N[C@@H](CCSC)C(=O)N[C@@H](CCCNC(=N)N)C(=O)N[C@@H](CCCCN)C(=O)N2)NC(=O)[C@H](CSSC[C@@H](C(=O)N[C@@H](CCCCN)C(=O)N[C@@H](Cc2ccc(O)cc2)C(=O)N[C@H](C(=O)N[C@@H](Cc2ccccc2)C(N)=O)C(C)C)NC(=O)[C@H](Cc2c[nH]c4ccccc24)NC(=O)[C@H](CCCCN)NC(=O)[C@H](Cc2cnc[nH]2)NC(=O)[C@H]([C@@H](C)O)NC(=O)[C@H](CCCNC(=N)N)NC(=O)[C@H](CO)NC3=O)NC(=O)[C@H](CCCCN)NC(=O)[C@H](CC(=O)O)NC(=O)[C@H](CC(N)=O)NC(=O)[C@H](CC(=O)O)NC(=O)[C@H](CCC(=O)O)NC1=O (H-DCLGFMRKCIEDNDKCCRPNLVCSRTHKWCKYVF-NH2; disulfide 2-17, 9-23, 16-30)		> 5000 nM	2.5 nM	> 10000 nM
CC[C@H](C)[C@@H]1NC(=O)[C@@H]2CSSC[C@@H]3NC(=O)[C@H](C(C)C)NC(=O)[C@H](CC(C)C)NC(=O)[C@H](CC(N)=O)NC(=O)[C@@H]4CCCN4C(=O)[C@H](CCC(=O)O)NC(=O)[C@H](CSSC[C@H](NC(=O)[C@@H](N)CC(=O)O)C(=O)N[C@@H](CC(C)C)C(=O)NCC(=O)N[C@@H](Cc4ccccc4)C(=O)N[C@@H](CCSC)C(=O)N[C@@H](CCCNC(=N)N)C(=O)N[C@@H](CCCCN)C(=O)N2)NC(=O)[C@H](CSSC[C@@H](C(=O)N[C@@H](CCCCN)C(=O)N[C@@H](Cc2ccc(O)cc2)C(=O)N[C@H](C(=O)N[C@@H](Cc2ccccc2)C(N)=O)C(C)C)NC(=O)[C@H](Cc2c[nH]c4ccccc24)NC(=O)[C@H](CCCCN)NC(=O)[C@H](Cc2cnc[nH]2)NC(=O)[C@H]([C@@H](C)O)NC(=O)[C@H](CCCNC(=N)N)NC(=O)[C@H](CO)NC3=O)NC(=O)[C@H](CCCCN)NC(=O)[C@H](CC(=O)O)NC(=O)[C@H](CC(N)=O)NC(=O)[C@H](CC(=O)O)NC(=O)[C@@H]2CCCN2C1=O (H-DCLGFMRKCIPDNDKCCEPNLVCSRTHKWCKYVF-NH2; disulfide 2-17, 9-23, 16-30)		> 5000 nM	17 nM	> 10000 nM
